In the library only some 6.1% were active in any assay of this set; here they are far more common.
BB579 growth dn – reduces growth of yeast BB579 in restrictive medium. S. cerevisiae BB579 growth, OD615, 48 h. inhibition, % at 10 µM. 140,000 compounds, 0.51% hits. AID 804;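 active means inhibition above a set limit, 3 SD over the mean compound inhibition, cut at about 44% in these data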
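Test system: DeaD yeast strain BB579 / Buffer or medium: restrictive glucose-based CSMM-D medium / Doses: single 10 µM dose / Schedule: 4 h cell preincubation, 48 h compound exposure, 30 °C humidified / Technique: culture absorbance at 615 nm / Controls: amphotericin B positive control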
Measles CPE – protection of cells from measles virus; Measles virus-infected cells, CPE protection, absorbance; protection (pct of control), % at 4 µM; 140,000 compounds, 1.5% hits; AID 841; in the data active means protection mostly above about 24%, no sharp cut-off; inactive means mostly below about 26%
Yeast life ext – extends the lifespan of yeast; S. cerevisiae growth with nicotinamide, OD615; deaD strain in restrictive glucose medium; inhibition of the nicotinamide effect, % at 10 µM; 130,000 compounds, 0.68% hits;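 active means inhibition above a set limit, placed 3 SD over the median of all compounds, cut at about 26% in these data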
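Test system – modified budding yeast, DeaD strain · Compound – single dose 10 µM compound, 0.25% DMSO · Times – culture preincubation 4 h, compound exposure 48 h, both 30 °C · Detection – optical density (absorbance) at 615 nm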
hDAT+cocaine – modulates human dopamine transporter uptake under cocaine; LLC-PK1 hDAT cells, [14C]-dopamine uptake with cocaine IC80; actives deviate in either direction; AID 449768; B-score at 10 µM; Q01959; 110,000 compounds, 1.3% hits;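 active means Z score or B-score, a plate-position-corrected score, falls beyond the plate's 99.7% confidence bounds, in either direction; inactive means both scores lie inside the 99.7% bounds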
Target sequence (Q01959 whole entry, looked up): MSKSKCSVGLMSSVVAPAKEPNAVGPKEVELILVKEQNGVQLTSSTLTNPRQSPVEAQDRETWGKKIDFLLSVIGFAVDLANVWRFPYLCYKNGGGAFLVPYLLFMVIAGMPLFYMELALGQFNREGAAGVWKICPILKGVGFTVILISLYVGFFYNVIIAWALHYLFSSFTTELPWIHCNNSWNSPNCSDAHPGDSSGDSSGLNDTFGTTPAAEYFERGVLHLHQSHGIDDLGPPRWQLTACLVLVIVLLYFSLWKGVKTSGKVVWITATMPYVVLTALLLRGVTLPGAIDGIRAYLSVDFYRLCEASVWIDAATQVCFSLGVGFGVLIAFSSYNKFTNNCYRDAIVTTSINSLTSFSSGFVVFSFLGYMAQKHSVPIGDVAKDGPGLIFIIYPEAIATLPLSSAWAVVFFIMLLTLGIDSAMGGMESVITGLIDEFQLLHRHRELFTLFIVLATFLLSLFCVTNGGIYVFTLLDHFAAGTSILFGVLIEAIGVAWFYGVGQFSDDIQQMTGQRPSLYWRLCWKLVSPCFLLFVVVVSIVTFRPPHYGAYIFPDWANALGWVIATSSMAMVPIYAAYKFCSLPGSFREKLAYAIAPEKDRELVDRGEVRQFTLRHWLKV
WT yeast gro inh – growth inhibition of WT yeast, mitochondrial fusion screen; mitochondrial fusion phenotypic screen, WT strain; inhibition, % at 10 µM; 190,000 compounds, 2.1% hits; in the data active means inhibition above about 58%; tested in S. cerevisiae
RAM inhibit – inhibitors of the yeast RAM network; S. cerevisiae dse1pr::URA3 reporter, 5-FOA growth OD615, 2 d; analog-sensitive cbk1-as2 kinase mutant strain; inhibition, % at 50 µM; 190,000 compounds, 1.8% hits; AID 868;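 active means inhibition above a set limit, 3 SD over mean compound inhibition, cut at about 8.4% in these data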;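 further: inhibition rescues growth on 5-FOA so higher OD means more RAM inhibition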
A number is an active result.

For O=C(COC(=O)Cc1ccc(Br)cc1)NC1CCCCCC1 the results were WT yeast gro inh inactive and RAM inhibit inactive.
Screening Cc1cccc(C)c1NC(=O)N1CCC(n2cnc3ccccc32)CC1 returned BB579 growth dn inactive, Measles CPE inactive, Yeast life ext inactive, hDAT+cocaine inactive, WT yeast gro inh inactive and RAM inhibit inactive.
Screening O=S(=O)(NCc1ccccc1Cl)c1cccs1 returned WT yeast gro inh inactive and RAM inhibit inactive.
`COc1cccc(NC(=O)CN2C(=O)NC(C)(CCC(C)C)C2=O)c1` (stereo not given) gave WT yeast gro inh inactive and RAM inhibit inactive.
`CCOc1cc(NC(=O)c2ccccn2)c(OCC)cc1NC(=O)c1ccccc1` gave WT yeast gro inh inactive and RAM inhibit 9.7.
O=C(OCCNC(=O)c1ccc2ccccc2n1)c1ccc(F)cc1 was read as BB579 growth dn inactive, Measles CPE inactive, Yeast life ext inactive, hDAT+cocaine inactive, WT yeast gro inh inactive and RAM inhibit inactive.
For O=C(CN1CCCN(S(=O)(=O)c2ccc(F)cc2)CC1)Nc1ccccc1Br the results were BB579 growth dn inactive, Measles CPE inactive, Yeast life ext inactive, hDAT+cocaine 3.2, WT yeast gro inh inactive and RAM inhibit inactive.
For Cc1cccc(OCCC(=O)Nc2c(C)n(C)n(-c3ccccc3)c2=O)c1 the results were BB579 growth dn inactive, Measles CPE inactive, Yeast life ext inactive, hDAT+cocaine inactive, WT yeast gro inh inactive and RAM inhibit inactive.
O=C(CN1CCOCC1)Nc1ccccc1Sc1ccccc1 was read as BB579 growth dn inactive, Measles CPE inactive, Yeast life ext inactive, WT yeast gro inh inactive and RAM inhibit inactive.
Screening O=C(Oc1cc2oc(=O)c3c(c2cc1Cl)CCCC3)c1cccs1 returned BB579 growth dn inactive, Measles CPE inactive, Yeast life ext inactive, WT yeast gro inh 70.2 and RAM inhibit inactive.
Screening C/C(=N\Nc1ccccn1)c1ccc(C(C)C)cc1 returned WT yeast gro inh 76 and RAM inhibit inactive.
Screening CN(C)C(=O)COC(=O)/C=C/c1ccccc1[N+](=O)[O-] returned BB579 growth dn inactive, Measles CPE inactive, Yeast life ext inactive, hDAT+cocaine inactive, WT yeast gro inh inactive and RAM inhibit inactive.
Screening CCCc1cc(=O)[nH]c(SCC(=O)N(CC(C)C)C2CCS(=O)(=O)C2)n1 (stereo not given) returned BB579 growth dn inactive, Measles CPE inactive, Yeast life ext inactive, hDAT+cocaine 3.07, WT yeast gro inh inactive and RAM inhibit inactive.
CSc1ccccc1C(=O)C1CCCN(C(=O)NC(C)C)C1 (stereo not given) was read as WT yeast gro inh inactive and RAM inhibit inactive.
`S=C(Nc1cccc(Cl)c1)N(CCCN1CCCC1)Cc1cccn1Cc1ccc(Cl)cc1` gave WT yeast gro inh 81 and RAM inhibit inactive.
For CSc1cccc(NC(=S)N(CCCN2CCCC2)Cc2cccn2Cc2ccc(Cl)cc2)c1 the results were WT yeast gro inh 74 and RAM inhibit inactive.
Screening COc1ccc(C(=O)/C=C/Nc2ccc(S(=O)(=O)Nc3nc(C)cc(C)n3)cc2)cc1OC returned BB579 growth dn inactive, Measles CPE inactive, Yeast life ext inactive, WT yeast gro inh inactive and RAM inhibit inactive.
`Cc1ccc(S(=O)(=O)c2c(C)nn(C(C)(C)C)c2OC(=O)C(C)C)cc1` gave WT yeast gro inh inactive and RAM inhibit inactive.
CC(=NCCN1CCN(C(C)=C2C(=O)c3ccccc3C2=O)CC1)C1=C(O)CC(C)(C)CC1=O was read as BB579 growth dn inactive, Measles CPE inactive, Yeast life ext 31, WT yeast gro inh inactive and RAM inhibit inactive.
